The source made the active and inactive calls. The calls are words filed in the database; no cut-off is given here.
Tests used:
[1] = Toxicity against human NHDF assessed as cell viability at 160 uM incubated for 3 days by MTT assay; format: cell-based; details: NHDF cells, read-out: Activity
How it was run: (§1)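 Normal human dermal fibroblasts kept 3 days in DMEM with 10% FCS at increasing concentrations up to 160 μM, DMSO-matched controls. MTT reduction read at 540 nm as percentage viability (mean ± SEM, n = 3), with microscopic morphology scoring.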

[2] = Toxicity against human NHDF assessed as reduction in cell viability incubated for 3 days by MTT assay; format: cell-based; details: NHDF cells; how it was run: as §1
PC-3 [3] = assay: Antiproliferative activity against human PC3 cells assessed as inhibition of cell growth at 40 uM after 4 days; format: functional, cell-based
How it was run: (§2)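 Cell counting: 40 000 cells/well seeded and grown at 37 °C, 5% CO2 in medium with 10% FCS, 2 mM glutamine and penicillin-streptomycin (Ham's F12 for PC-3, RPMI for Jurkat, DMEM for the others). Compound added from a 50-fold stock in 10% DMSO; controls 0.2% DMSO. Quadruplicate wells trypsinized (Jurkat not) and counted in a Malassez chamber; mean ± SEM, n = 4.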

HT-29 [4] = assay: Antiproliferative activity against human HT-29 cells assessed as inhibition of cell growth at 40 uM after 4 days; format: functional, cell-based; how it was run: as §2
Jurkat [5] = assay: Antiproliferative activity against human Jurkat cells assessed as inhibition of cell growth at 40 uM after 4 days; format: functional, cell-based; how it was run: as §2
C6 [6] = assay: Antiproliferative activity against rat C6 cells assessed as inhibition of cell growth at 40 uM after 4 days; format: functional, cell-based; how it was run: as §2
NIH3T3 [7] = assay: Antiproliferative activity against mouse NIH/3T3 cells assessed as inhibition of cell growth at 40 uM after 4 days; format: functional, cell-based; how it was run: as §2
HeLa [8] = assay: Antiproliferative activity against human HeLa cells assessed as inhibition of cell growth at 40 uM after 2 days; format: functional; details: 48 h, read-out: GI; how it was run: as §2
HeLa [9] = assay: Antiproliferative activity against human HeLa cells assessed as inhibition of cell growth at 10 uM after 4 days; format: functional; details: 96 h, read-out: GI; how it was run: as §2
[10] = Antiproliferative activity against human PC3 cells assessed as inhibition of cell growth at 10 to 60 uM after 4 days; format: functional, cell-based; details: PC-3, 96 h; how it was run: as §2
HT-29 [11] = assay: Antiproliferative activity against human HT-29 cells assessed as inhibition of cell growth at 10 to 60 uM after 4 days; format: functional, cell-based; details: HT-29, 96 h; how it was run: as §2
Jurkat [12] = assay: Antiproliferative activity against human Jurkat cells assessed as inhibition of cell growth at 10 to 60 uM after 4 days; format: functional, cell-based; details: 96 h; how it was run: as §2
HeLa [13] = assay: Antiproliferative activity against human HeLa cells assessed as inhibition of cell growth at 10 to 60 uM after 4 days; format: functional, cell-based; details: 96 h; how it was run: as §2
C6 [14] = assay: Antiproliferative activity against rat C6 cells assessed as inhibition of cell growth at 10 to 60 uM after 4 days; format: functional, cell-based; details: C6, 96 h; how it was run: as §2
[15] = Antiproliferative activity against mouse NIH/3T3 cells assessed as inhibition of cell growth at 10 to 60 uM after 4 days; format: functional, cell-based; details: NIH3T3, 96 h; how it was run: as §2
[16] = Antiproliferative activity against human PC3 cells assessed as induction of cell death at 40 to 60 uM after 4 days; format: functional, PC-3
How it was run: as §2, with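 “Cells seeded at” for “Cell counting:”, “per well” for “cells/well seeded”, “CO2” for “CO2 in medium”, “HT-29, HeLa, C6, NIH-3T3).” for “the others).”, “solution” for “stock”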

HT-29 [17] = assay: Antiproliferative activity against human HT-29 cells assessed as induction of cell death at 40 to 60 uM after 4 days; format: functional
How it was run: as §2, with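 “Cells seeded at” for “Cell counting:”, “per well” for “cells/well seeded”, “CO2” for “CO2 in medium”, “HT-29, HeLa, C6, NIH-3T3).” for “the others).”, “solution” for “stock”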

Jurkat [18] = assay: Antiproliferative activity against human Jurkat cells assessed as induction of cell death at 40 to 60 uM after 4 days; format: functional
How it was run: as §2, with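 “Cells seeded at” for “Cell counting:”, “per well” for “cells/well seeded”, “CO2” for “CO2 in medium”, “HT-29, HeLa, C6, NIH-3T3).” for “the others).”, “solution” for “stock”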

C6 [19] = assay: Antiproliferative activity against rat C6 cells assessed as induction of cell death at 40 to 60 uM after 4 days; format: functional
How it was run: as §2, with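 “Cells seeded at” for “Cell counting:”, “per well” for “cells/well seeded”, “CO2” for “CO2 in medium”, “HT-29, HeLa, C6, NIH-3T3).” for “the others).”, “solution” for “stock”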

[20] = Antiproliferative activity against mouse NIH/3T3 cells assessed as induction of cell death at 40 to 60 uM after 4 days; format: functional, NIH3T3
How it was run: as §2, with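 “Cells seeded at” for “Cell counting:”, “per well” for “cells/well seeded”, “CO2” for “CO2 in medium”, “HT-29, HeLa, C6, NIH-3T3).” for “the others).”, “solution” for “stock”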

PC-3 [21] = assay: Induction of apoptosis in human PC3 cells assessed as induction of procaspase-3 cleavage at 40 uM after 48 hrs by Western blot method; format: functional
How it was run: (§3)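 Western blot: 40 000 cells/well exposed 2−4 days to 40 μM (HeLa 10 and 30 μM) or 0.2% DMSO. Lysed in Laemmli buffer, run on 12.5% SDS-PAGE, moved to nitrocellulose. Probed overnight at 4 °C with rabbit anti-caspase-3 (1/1000), then Alexa-488 secondary. β-Actin loading control; fluorescence read on a laser scanner.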

PC-3 [22] = assay: Induction of apoptosis in human PC3 cells assessed as induction of procaspase-3 cleavage at 40 uM after 96 hrs by Western blot method; format: functional; how it was run: as §3
HT-29 [23] = assay: Induction of apoptosis in human HT-29 cells assessed as induction of procaspase-3 cleavage at 40 uM after 48 hrs by Western blot method; format: functional; how it was run: as §3
HeLa [24] = assay: Induction of apoptosis in human HeLa cells assessed as induction of procaspase-3 cleavage at 10 uM after 48 hrs by Western blot method; format: functional; how it was run: as §3
HeLa [25] = assay: Induction of apoptosis in human HeLa cells assessed as induction of procaspase-3 cleavage at 30 uM after 48 hrs by Western blot method; format: functional; how it was run: as §3
Jurkat [26] = assay: Induction of apoptosis in human Jurkat cells assessed as induction of procaspase-3 cleavage at 40 uM after 48 hrs by Western blot method; format: functional, cell-based; how it was run: as §3
C6 [27] = assay: Induction of apoptosis in rat C6 cells assessed as induction of procaspase-3 cleavage at 40 uM after 48 hrs by Western blot method; format: functional, cell-based; how it was run: as §3
NIH3T3 [28] = assay: Induction of apoptosis in mouse NIH/3T3 cells assessed as induction of procaspase-3 cleavage at 40 uM after 48 hrs by Western blot method; format: functional, cell-based; how it was run: as §3
PC-3 [29] = assay: Inhibition of DNA synthesis in human PC3 cells assessed as reduction in BrdU incorporation at 40 uM pre-incubated for 30 hrs by Southern blotting method; format: functional
How it was run: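 PC-3, 10^6 cells per flask, held 30 h at 40 μM or 0.2% DMSO, then 18 h BrdU labeling. Genomic DNA isolated by proteinase K/phenol-chloroform; 400 ng run on agarose, blotted to nitrocellulose, acid-denatured, probed with anti-BrdU and Alexa 647 secondary. Scanned signal normalized to ethidium bromide DNA fluorescence.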

PC-3 [30] = assay: Inhibition of DNA synthesis in human PC3 cells assessed as reduction in post-mitotic nuclei level at 40 uM pre-incubated for 30 hrs by immunofluorescence microscopy (reference value: 85%); format: functional; details: PC-3, read-out: INH
PC-3 [31] = assay: Induction of cell cycle arrest in human PC3 cells assessed as accumulation at G1 phase at 40 uM incubated for 48 hrs by propidium iodide staining based flow cytometry (reference value: 57.8 +/- 0.6%); format: functional
PC-3 [32] = assay: Induction of cell cycle arrest in human PC3 cells assessed as accumulation at S phase at 40 uM incubated for 48 hrs by propidium iodide staining based flow cytometry (reference value: 21.6 +/- 0.2%); format: functional
PC-3 [33] = assay: Induction of cell cycle arrest in human PC3 cells assessed as accumulation at G2/M phase at 40 uM incubated for 48 hrs by flow propidium iodide staining based flow cytometry (reference value: 20 +/- 0.6%); format: functional
PC-3 [34] = assay: Reduction in mitotic spindles formation in human PC3 cells at 40 uM incubated for 48 hrs by tubulin immunofluorescence assay; format: functional; details: PC-3, 48 h
How it was run: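 Mitotic spindles: PC-3 in chamber slides (10 000/well), 2 days with 40 μM or 0.2% DMSO. Ethanol/glycine fixation, anti-β-tubulin 1/200 for 2 h at 37 °C, then Alexa 488 secondary. Mitotic cells scored by fluorescence microscopy in random fields; at least 6000−10 000 cells counted per group.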

[35] = Toxicity against human NHDF assessed as cell viability up to 20 uM incubated for 3 days by MTT assay; format: cell-based; details: NHDF cells, read-out: Activity; how it was run: as §1
[36] = Toxicity against human NHDF assessed as cell viability at 40 uM incubated for 3 days by MTT assay; format: cell-based; details: NHDF cells, read-out: Activity; how it was run: as §1
[37] = Toxicity against human NHDF assessed as cell viability at 80 uM incubated for 3 days by MTT assay; format: cell-based; details: NHDF cells, read-out: Activity; how it was run: as §1

O=c1ccc2nccc3c4ccccc4n1c23 [CANTHIN-6-ONE]
viability at 72 h, 160 µM [1]: 33% | EC50 at 3 days [2]: 115 µM | growth inhibition (GI) (PC-3 [3]): Active | growth inhibition (GI) (HT-29 [4]): Active | growth inhibition (GI) (Jurkat [5]): Active | growth inhibition (GI) (C6 [6]): Active | growth inhibition (GI) (NIH3T3 [7]): Active | inhibition of growth at 40 µM (HeLa [8]): > 90% | inhibition of growth at 10 µM (HeLa [9]): 100% | EC50 [10]: 15 µM | EC50 (HT-29 [11]): 15 µM | EC50 (Jurkat [12]): 15 µM | EC50 (HeLa [13]): 5 µM | EC50 (C6 [14]): 15 µM | EC50 [15]: 15 µM | Activity [16]: <=30% | Activity (HT-29 [17]): <=30% | Activity (Jurkat [18]): <=30% | Activity (C6 [19]): <=30% | Activity [20]: <=30% | fold change (FC) (PC-3 [21]): 2 | fold change (FC) (PC-3 [22]): 7 | fold change (FC) (HT-29 [23]): 2 | fold change (FC) (HeLa [24]): 1.5 | fold change (FC) (HeLa [25]): 3.5 | Activity (Jurkat [26]): inactive | Activity (C6 [27]): inactive | Activity (NIH3T3 [28]): inactive | inhibition at 40 µM (PC-3 [29]): 80% | inhibition at 40 µM (PC-3 [30]): 60% | Activity (PC-3 [31]): 38.1% | Activity (PC-3 [32]): 13.3% | Activity (PC-3 [33]): 47.8% | inhibition at 40 µM (PC-3 [34]): 80% | viability at 72 h [35]: 80% | viability at 72 h, 40 µM [36]: 80% | viability at 72 h, 80 µM [37]: 64%

Reference: ChEMBL document CHEMBL3352281, “Canthin-6-one displays antiproliferative activity and causes accumulation of cancer cells in the G2/M phase” (J Nat Prod, 2014)
